Diaphorase act = counter-screen for diaphorase-based assays: diaphorase activators and chemical reducers. Diaphorase/resazurin coupled assay, resorufin fluorescence, 16 min; stronger effect = higher value; 1 = vehicle wells, 0 = NADH-free wells. activation factor at 20 µM. actives 0.005% (n = 190,000);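 active means diaphorase activity raised at least twofold by the compound at 20 µM; inactive means activation factor below 2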
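Material: Clostridium kluyveri diaphorase, purified enzyme; Quantity: enzyme 0.07 U/mL final; Medium: HEPES pH 7.4 buffer with MgCl2 and Tween 20; Dosing: single compound dose of 20 µM, 1% DMSO final; Schedule: 16 min reaction at room temperature; Measured by: red resorufin fluorescence at 544/590 nm excitation/emission.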
L major viab = reduces viability of Leishmania major promastigotes | resazurin fluorescence viability | inhibition, % at 10 µM | actives 9% (n = 200,000);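 further: promastigotes grown with compound for 44 hours at 28 °C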
PfG6PD inh = PfG6PD (Plasmodium falciparum) enzyme inhibition. inhibition, % at 20 µM. actives 0.78% (n = 350,000). AID 504690. PfGluPho enzyme, NADPH resazurin-diaphorase fluorescence;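 active means inhibition reaching at least a set limit at 20 µM in the primary screen, cut at about 59% in these data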
Diaphorase inh = counter-screen for diaphorase-based assays: diaphorase inhibitors and chemical oxidizers | actives 0.69% (n = 190,000) | inhibition, % at 20 µM | AID 1217 | diaphorase resazurin-to-resorufin fluorescence, NADH, 16 min; bacterial (C. kluyveri) enzyme, not human;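 active means primary screen inhibition at 20 µM above a set limit, cut at about 50% in these data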
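controls = No-NADH positive control and DMSO neutral control | system = Clostridium kluyveri diaphorase enzyme | timing = reaction incubation of 16 min at room temperature | signal = resorufin fluorescence 544/590 nm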
G6PDH counter = inhibits Leuconostoc G6PDH, flagging false hits in G6PDH-based assays | Purified L. mesenteroides G6PDH, diaphorase/resazurin coupled fluorescence, 45 min | actives 0.12% (n = 200,000) | AID 1020 | inhibition, % at 5 µM
Redox H2O2 prof = compounds producing H2O2 with reducing agent – biochemical, NIH compound library profiling, artefact control for MLSCN library redox annotation, primary screen | DTT-dependent redox cycling H2O2, phenol red/HRP absorbance; 100% = 100 µM peroxide control, 0% = buffer | activation, % at 10 µM | actives 0.03% (n = 200,000) | AID 878;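 active means activation of at least 50% relative to the plate's high and low controls in the primary single-dose screen; inactive means activation below 50%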;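 further: compound incubated with DTT at 0.8 mM final as the reducing agent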
Of the large screens only hits and unclear results are named; the others gave an inactive call. This excerpt belongs to a sample that is enriched for hits. Unless noted, no stated cut-off is given here; in the data, active means inhibition above about 50%; inactive means the rest.

Cc1c(Cl)cccc1NC(=O)CCCn1cnc([N+](=O)[O-])n1	none
CN(C)Cc1c(O)ccc2oc(Cc3ccccc3)cc12	L major viab 76.9
O=S(=O)(/N=C(/c1ccc(F)cc1)N1CCCCC1)c1ccc(Cl)cc1	none
CCCOc1nc2c(c(=O)n(C)c(=O)n2C)n1Cc1cccc2ccccc12	L major viab 65.0
c1ccc(Cc2noc(CN3CCN(C4CCc5ccccc5C4)CC3)n2)cc1 (centres undefined)	L major viab 87
O=[N+]([O-])c1ccc(/C=N/n2c(CO)nc3ccccc32)s1	L major viab 100
O=C(C[C@H]1C[C@@H]2c3cc(NC(=O)c4ccc5c(c4)OCO5)ccc3O[C@@H]2[C@H](CO)O1)NCc1cc(F)ccc1F	none (no result: Diaphorase act, L major viab, Diaphorase inh, G6PDH counter, Redox H2O2 prof)
COC(=O)CNC(c1ccccc1)c1cc(Br)ccc1NC(=O)CCN1CCOCC1 (centres undefined)	L major viab 100
O=C(OC(C(=O)Nc1ccc([N+](=O)[O-])cc1Br)c1ccccc1)c1ccccc1 (centres undefined)	L major viab 100
COc1cc(C(=O)Oc2ccccc2/C=N/NC(=O)c2ccc(Cl)cc2)cc(OC)c1OC	L major viab 93.1
CC(=O)n1c2ccccc2c2nc3ccccc3nc21	none (no result: Diaphorase act, L major viab, Diaphorase inh, G6PDH counter, Redox H2O2 prof)
Cc1ccc(S(=O)(=O)N(C)c2ccc(OCC(=O)Nc3nc(-c4ccccc4)cs3)cc2)cc1	L major viab 89
Cc1nc2cc(NC(=O)Nc3cccc4ccccc34)ccc2n1C	none
Cc1ccccc1-n1nnnc1SCC(N)=O	none
CC(C)(C)NCCOCCOc1ccc(Cl)cc1C(C)(C)C	L major viab 91.0
CCc1nnc(NC(=O)CSc2ccc(Cl)cc2)s1	none (no result: Diaphorase act, L major viab, Diaphorase inh, G6PDH counter, Redox H2O2 prof)
CCOc1ccccc1NC(=O)CCNS(=O)(=O)c1cccc2nonc12	none (no result: Diaphorase act, L major viab, Diaphorase inh, G6PDH counter, Redox H2O2 prof)
COc1ccc(NC(=O)Cc2ccc(C)cc2)c([N+](=O)[O-])c1	L major viab 91
O=Cc1cn(-c2ccccc2)nc1-c1ccc(F)cc1	none (no result: Diaphorase act, L major viab, Diaphorase inh, G6PDH counter, Redox H2O2 prof)
COCC(C)n1c(SCC(=O)NC(=O)NC2CCCC2)nc2ccccc2c1=O (centres undefined)	none (no result: Diaphorase act, L major viab, Diaphorase inh, G6PDH counter, Redox H2O2 prof)
CC(C)CCN1CCN(Cc2cccn2-c2ccc(Cl)cn2)CC1CCO (centres undefined)	L major viab 73.4
Cc1cc(C)c[n+](C(C)C(=O)c2ccc(-c3ccccc3)cc2)c1 (centres undefined)	L major viab 67
O=C(/C=C/c1ccccc1)c1ccc2c(c1)OCCCCO2	none
CC[C@@H]1C(=O)[C@H](Cc2ccccc2)[C@H]2CCCC(=O)N3CC[C@@H]1[C@@H]23	none (no result: Diaphorase act, L major viab, Diaphorase inh, G6PDH counter, Redox H2O2 prof)
CC(C)(c1ccccc1)c1ccc(OCC(O)CNC2CCN(Cc3ccccc3)CC2)cc1 (centres undefined)	L major viab 100.5
CCOC(=O)c1c2ccc(OCC(=O)N/N=C/c3ccccc3C(F)(F)F)cc2n2ccccc12	Diaphorase inh 51.6 (no result: PfG6PD inh)
COCc1cc(CN2CCN(C)CC2)c(O)c2ncccc12	L major viab 100.4
CCN1CCCC(OC(=O)c2cc(-c3ccc(C)cc3)nc3ccccc23)C1 (centres undefined)	L major viab 83.9
Cc1ccc(-c2ccc(=O)n(CC(=O)NCCN3CCCCC3C)n2)cc1 (centres undefined)	Diaphorase inh 53
COc1cc2c(C#N)c(N3CCCCC3)nc(N)c2c(N)n1	Diaphorase inh 64, G6PDH counter 51
Cc1ccc(S(=O)(=O)c2nc(C)oc2NCc2ccccc2)cc1	none (no result: PfG6PD inh)
CCC(C)(C)NC(=O)C(c1ccc(C)o1)N(Cc1ccc2c(c1)OCO2)C(=O)c1snc(C(N)=O)c1N (centres undefined)	none (no result: Diaphorase act, L major viab, Diaphorase inh, G6PDH counter, Redox H2O2 prof)
CC(C)C(=O)NC(c1ccccc1Cl)c1c(O)ccc2ccccc12 (centres undefined)	L major viab 99
CCOC(=O)C(Oc1ccc2c(-c3ccc(OC)cc3)cc(=O)oc2c1C)c1ccccc1 (centres undefined)	L major viab 100
Nc1nc(NCCN2CCOCC2)nc(NCc2ccccc2)c1[N+](=O)[O-]	none (no result: Diaphorase act, L major viab, Diaphorase inh, G6PDH counter, Redox H2O2 prof)
CN(C)c1ccc(C(CNS(=O)(=O)c2ccc3ccccc3c2)N2CCOCC2)cc1 (centres undefined)	none (no result: Diaphorase act, L major viab, Diaphorase inh, G6PDH counter, Redox H2O2 prof)
CCOC1(OCC)N=C(N)C2(C#N)C(c3cccc(C)c3)C12C#N (centres undefined)	none
O=C(CCCn1cnc([N+](=O)[O-])n1)Nc1ccc(Cl)c(Cl)c1	L major viab 97
CC(C)(C)c1ccc(Cn2cnc(-c3ccc([N+](=O)[O-])cc3)c2)cc1	L major viab 89
CC(C)(C)n1nnnc1C(c1cccnc1)N1CCN(c2ccccn2)CC1 (centres undefined)	L major viab 80.8
CS(=O)(=O)N(CC(=O)N/N=C/c1cc([N+](=O)[O-])ccc1Cl)c1ccccc1	none
COc1cc(OC)c(-c2nn3c(C4CCCCC4)nnc3s2)cc1OC	L major viab 56
CCOC(=O)c1ccc(NC(=S)Nc2ccc(Br)cc2N)cc1	none (no result: Diaphorase act, L major viab, Diaphorase inh, G6PDH counter, Redox H2O2 prof)
CCNC(=S)NCCN1CCOCC1	none
O=C(/C=C/c1cccs1)Nc1ccncc1	none
Cc1cccc2sc(NC(=O)c3ccc(OCC4CCCO4)cc3)nc12 (centres undefined)	none
CCS(=O)(=O)N1CCN(c2ccc(Cl)cc2[N+](=O)[O-])CC1	none
COC(=O)C1=C(O)CSC1=Nc1ccccc1	none
CCCc1ccc(C2C3=C(CC(C)(C)CC3=O)NC3=C2C(=O)c2ccccc23)cc1 (centres undefined)	L major viab 88
CC(C)Cn1[nH]c2c3c(ccc2c1=O)C(=O)c1ccccc1C3=O	L major viab 90
CCOC(=O)Cc1csc(NC(=O)CN2CCOCC2)n1	none (no result: Diaphorase act, L major viab, Diaphorase inh, G6PDH counter, Redox H2O2 prof)
COc1ccc(S(=O)(=O)N2CCN(CC3CC=CCC3)CC2)cc1 (centres undefined)	none (no result: Diaphorase act, L major viab, Diaphorase inh, G6PDH counter, Redox H2O2 prof)
Cc1ccc(OCC(O)CN2CCN(Cc3ccc4c(c3)OCO4)CC2)cc1C (centres undefined)	L major viab 91
COc1ccc(/C=N/NC(=O)c2ccccc2O)cc1Cn1cc([N+](=O)[O-])cn1	none (no result: Diaphorase act, L major viab, Diaphorase inh, G6PDH counter, Redox H2O2 prof)
O=C(O)/C=C/C(=O)Nc1ccc2c(c1)NC(=O)CO2	Diaphorase inh 61
Cc1nn(Cc2ccc(Cl)c(Cl)c2)c(C)c1NC(=O)c1cn(-c2ccccc2)nc1-c1ccccc1	L major viab 77
COP(=O)(c1ccc(N(C)C)cc1)C(O)c1ccccc1 (centres undefined)	none (no result: Diaphorase act, L major viab, Diaphorase inh, G6PDH counter, Redox H2O2 prof)
CCOc1ccccc1N(CC(=O)N1CCCC1)S(C)(=O)=O	none (no result: Diaphorase act, L major viab, Diaphorase inh, G6PDH counter, Redox H2O2 prof)
CN(C)S(=O)(=O)c1ccc(C(=O)Nc2nnc(SCc3cccc(F)c3)s2)cc1	L major viab 52.3
COc1cccc(N2CCN(c3cnc4ccccc4n3)CC2)c1	L major viab 69.7
CCn1c2ccccc2c2cc(CN3CCN(S(=O)(=O)Cc4ccccc4)CC3)ccc21	L major viab 55.0
CC1CCc2c(sc3nc(CN4CCOCC4)nc(N4CCc5ccccc5C4)c23)C1 (centres undefined)	none
CCOc1cc(CNc2ccc(OC)cc2)cc(Br)c1OCC(=O)NC(C)(C)C	L major viab 100
O=C(CCCn1cnc([N+](=O)[O-])n1)Nc1cc(Cl)ccc1O	L major viab 72
CC1CC(C)C(=NNC(N)=O)C(C(O)CC2CCC(=O)NC2=O)C1 (centres undefined)	none (no result: Diaphorase act, L major viab, Diaphorase inh, G6PDH counter, Redox H2O2 prof)
O=C(CNS(=O)(=O)c1ccccc1)N1CCc2ccccc2C1	none (no result: Diaphorase act, L major viab, Diaphorase inh, G6PDH counter, Redox H2O2 prof)
